We go through 34 molecules from ChEMBL document CHEMBL4373708 (J Med Chem, 2019).

As usually defined, the IC50 is the midpoint of a concentration-inhibition curve. The AUC is the area under the concentration-time curve, a measure of exposure. A high value points to more exposure. What is called Tmax is the time from dosing to the highest level. The term Cmax denotes the peak of the concentration-time curve.

The target of one data set is T1, Chloride anion exchanger (Mus musculus, UniProt Q9WVC8).
T1 sequence (Q9WVC8 whole entry): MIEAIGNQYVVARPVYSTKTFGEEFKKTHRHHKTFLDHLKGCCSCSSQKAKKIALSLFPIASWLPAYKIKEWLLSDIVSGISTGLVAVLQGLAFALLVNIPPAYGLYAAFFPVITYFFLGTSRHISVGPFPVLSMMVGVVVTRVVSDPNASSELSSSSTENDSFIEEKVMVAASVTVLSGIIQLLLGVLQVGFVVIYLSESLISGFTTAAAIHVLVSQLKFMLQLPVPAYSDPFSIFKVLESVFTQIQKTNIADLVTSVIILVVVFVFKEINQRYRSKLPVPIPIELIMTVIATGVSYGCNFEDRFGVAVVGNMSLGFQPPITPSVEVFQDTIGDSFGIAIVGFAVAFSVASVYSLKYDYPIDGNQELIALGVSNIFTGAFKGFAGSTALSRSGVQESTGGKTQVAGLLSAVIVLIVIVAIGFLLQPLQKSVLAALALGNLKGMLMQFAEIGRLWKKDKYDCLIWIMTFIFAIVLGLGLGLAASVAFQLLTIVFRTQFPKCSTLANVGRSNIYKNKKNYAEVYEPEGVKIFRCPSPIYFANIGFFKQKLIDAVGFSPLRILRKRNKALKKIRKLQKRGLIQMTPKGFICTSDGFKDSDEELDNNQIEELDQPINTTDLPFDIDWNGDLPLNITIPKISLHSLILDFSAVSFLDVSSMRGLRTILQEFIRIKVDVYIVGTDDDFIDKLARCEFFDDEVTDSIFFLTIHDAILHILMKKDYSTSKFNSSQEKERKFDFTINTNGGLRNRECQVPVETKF
In words: Inhibition of mouse slc26a3 expressed in FRT cells co-expressing EYFP-H148Q/I152L/F46L assessed as reduction in protein-mediated chloride/iodide exchange preincubated for 10 mins followed by NaI-substituted PBS addition and measured by YFP-based fluorescence assay. In kind it is cell-based. A digest of the protocol: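 Chloride/iodide exchange was assayed in FRT cells co-expressing murine slc26a3 and EYFP-H148Q/I152L/F46L. Cells in PBS received iodide-substituted PBS (NaCl replaced by 140 mM NaI), and the fluorescence quenching rate was measured. Concentration–inhibition data were fitted to a single-site model for IC50. Data are representative of 3 replicates.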

A short description of data set [1]: AUC in mouse at 5 mg/kg, ip by LC-MS analysis. The settings on record: in vivo. In kind it is ADME, organism-based. A digest of the protocol: (§1)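 Single intraperitoneal or oral dose in mice at 5 mg/kg (vehicle: saline with 5% DMSO and 10% Kolliphor HS 15) or 10 mg/kg (vehicle: PBS with 5% DMSO and 20% (2-hydroxypropyl)-β-cyclodextrin). Blood taken by retroorbital puncture at set times, serum separated by centrifugation at 4000 g for 20 min at 24 °C, compound quantified by LC/MS.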

Data set [2] is described as follows: AUC in mouse at 5 mg/kg, po by LC-MS analysis. In kind it is ADME, organism-based. The settings on record: in vivo. A digest of the protocol:
as §1

The nature of data set [3]: Tmax in mouse at 5 mg/kg, po by LC-MS analysis. To be noted: in vivo. It is filed as ADME, organism-based. A digest of the protocol:
as §1

Data set [4] can be described thus: Tmax in mouse at 5 mg/kg, ip by LC-MS analysis. It is filed as ADME, organism-based. The settings on record: in vivo. A digest of the protocol:
as §1

The nature of data set [5]: Cmax in mouse at 5 mg/kg, po by LC-MS analysis. In kind it is ADME, organism-based. The settings on record: in vivo. Also noted: dose 5 mg/kg, route oral. A digest of the protocol:
as §1

Data set [6] in a line: Cmax in mouse at 5 mg/kg, ip by LC-MS analysis. In kind it is ADME, organism-based. More on the design: dose 5 mg/kg, route intraperitoneal. To be noted: in vivo. A digest of the protocol: as §1
Data set [7] is described as follows: Time at which serum concentration stays above in vitro IC50 for inhibition of mouse slc26a3 expressed in FRT cells in mouse at 5 mg/kg, po or ip by LC-MS analysis. To be noted: in vivo. In kind it is organism-based. The essentials:
as §1

Bounds are passed on as bounds.

With `Cc1c(CC(=O)O)c(=O)oc2c(C)c(OCc3cccnc3)ccc12`, the IC50 on Chloride anion exchanger was greater than 5 µM.

For the molecule `Cc1c(CC(=O)O)c(=O)oc2c(C)c(OCc3cccc(C(F)(F)F)n3)ccc12`, the IC50 at Chloride anion exchanger is greater than 5 µM.

As for `Cc1c(OCc2cccc(Br)c2)ccc2cc(C(N)=O)c(=O)oc12`, at Chloride anion exchanger, the IC50 is greater than 5 µM. Consider `CCCOc1ccc2c(C)c(CC(=O)O)c(=O)oc2c1C`, for which the IC50 on Chloride anion exchanger was greater than 5 µM. On the same count and under the same terms, the value for `Cc1c(CC(=O)O)c(=O)oc2c(C)c(OCc3cccc(Cl)c3)ccc12` was 1 µM; that for `Cc1c(CC(=O)O)c(=O)oc2c(C)c(OCc3ccccc3Cl)ccc12` was 18 µM; that for `CCCCCOc1ccc2c(C)c(CC(=O)O)c(=O)oc2c1C` was 1 µM. Consider `Cc1c(OCc2cccc(Br)c2)ccc2cc(C(=O)NO)c(=O)oc12`, for which the IC50 at Chloride anion exchanger is 0.45 µM.

As to `Cc1cccc(COc2ccc3c(C)c(CC(=O)O)c(=O)oc3c2C)c1`, the IC50 at Chloride anion exchanger worked out at 0.5 µM. As for `Cc1cccc(S(=O)(=O)Oc2ccc3c(C)c(CC(=O)O)c(=O)oc3c2C)c1`, the IC50 on Chloride anion exchanger is greater than 5 µM. For `Cc1c(OCc2cccc(I)c2)ccc2cc(C(=O)O)c(=O)oc12`, the IC50 on Chloride anion exchanger is greater than 5 µM. Turning to `Cc1c(CC(=O)O)c(=O)oc2c(C)c(OCc3ccccn3)ccc12`, at Chloride anion exchanger, the IC50 is greater than 5 µM. With `Cc1c(CC(=O)O)c(=O)oc2c(C)c(OCCn3cccc3)ccc12`, at Chloride anion exchanger, the IC50 was greater than 5 µM.

Take `Cc1c(CC(=O)O)c(=O)oc2c(C)c(OS(=O)(=O)c3cccc(Cl)c3)ccc12`: at Chloride anion exchanger, the IC50 is greater than 5 µM. On to `Cc1c(OCc2cccc(Br)c2)ccc2cc(C(=O)O)c(=O)oc12`, for which, on Chloride anion exchanger, the IC50 was greater than 5 µM. Still for that read-out and setting: as for `Cc1c(CCC(=O)O)c(=O)oc2c(C)c(OCc3cccc(I)c3)ccc12`, the figure is greater than 5 µM. Still for that read-out and setting: the value for `Cc1c(CC(=O)O)c(=O)oc2c(C)c(OCCC(=O)O)ccc12` was greater than 5 µM; that for `Cc1c(CC(=O)O)c(=O)oc2c(C)c(OCc3ccncc3)ccc12` was greater than 5 µM; that for `Cc1c(CC(=O)O)c(=O)oc2c(C)c(OCCc3cccc(C(F)(F)F)c3)ccc12` was greater than 5 µM.

Turning to `COCCOc1ccc2c(C)c(CC(=O)O)c(=O)oc2c1C`, the IC50 at Chloride anion exchanger was greater than 5 µM. As to `Cc1c(CCC(=O)O)c(=O)oc2c(C)c(OCc3cccc(Br)c3)ccc12`, on Chloride anion exchanger, the IC50 was greater than 5 µM.

Turning to `Cc1c(CC(=O)O)c(=O)oc2c(C)c(OCc3ccccc3Br)ccc12`, the IC50 at Chloride anion exchanger came out at 10 µM. Turning to `Cc1c(CC(=O)O)c(=O)oc2c(C)c(OCc3ccc(Cl)cc3)ccc12`, the IC50 on Chloride anion exchanger is greater than 5 µM. As to `Cc1cc(C)cc(COc2ccc3c(C)c(CC(=O)O)c(=O)oc3c2C)c1`, the IC50 at Chloride anion exchanger came out at 15 µM. Still for that read-out and setting: as for `Cc1c(CC(=O)O)c(=O)oc2c(C)c(OCc3ccc(I)cc3)ccc12`, the figure is greater than 5 µM.

Turning to `Cc1c(CC(=O)O)c(=O)oc2c(C)c(OCc3cccc(Br)c3)ccc12`, the figures for the AUC in data set [1] and in data set [2] were 231 µM·h and 124 µM·h, respectively. The Tmax in data set [3] came out at 5.8 h; in data set [4], 1.5 h. Also, the Cmax in data set [5] is 9.4 µM; in data set [6], 24.3 µM. Further, in data set [7], the Time entry was “>= 24 hr”.

For `Cc1c(CC(=O)O)c(=O)oc2c(C)c(OCc3cc(F)cc(C(F)(F)F)c3)ccc12`, at Chloride anion exchanger, the IC50 worked out at 0.06 µM.

As to `CCCCOc1ccc2c(C)c(CC(=O)O)c(=O)oc2c1C`, the IC50 on Chloride anion exchanger is 1.5 µM. With `Cc1c(CC(=O)O)c(=O)oc2c(C)c(OCc3cccc(CO)n3)ccc12`, the IC50 on Chloride anion exchanger was greater than 5 µM. The same measure, in the same setting: the value for `Cc1c(CC(=O)O)c(=O)oc2c(C)c(OCc3cccc(F)c3)ccc12` was 0.9 µM; that for `Cc1c(CC(N)=O)c(=O)oc2c(C)c(OCc3cccc(Br)c3)ccc12` was 3.3 µM; that for `Cc1c(CC(=O)O)c(=O)oc2c(C)c(OCc3cc(C(F)(F)F)cc(C(F)(F)F)c3)ccc12` was 0.3 µM.

Take `Cc1c(CC(=O)O)c(=O)oc2c(C)c(OCc3ccc(Br)cc3)ccc12`: on Chloride anion exchanger, the IC50 was greater than 5 µM. Turning to `C=CCOc1ccc2c(C)c(CC(=O)O)c(=O)oc2c1C`, the IC50 on Chloride anion exchanger was greater than 5 µM.
